# Where two headings read alike, the source gives them in different places. Marks after values point to notes of the source that are not given here.
# Experiments:
# [1] = Pediatric phase 1 trial: toxicity, DLT and MTD; assay type: in vivo, human; details: for No. of patients with DLT: first course; for No. of courses with Grade 3 Anemia / No. of courses with Grade 3 Lymphopenia / No. of courses with Grade 3 Neutropenia / No. of courses with Grade 3 Thrombocytopenia / No. of courses with Grade 4 Anemia / No. of courses with Grade 4 Lymphopenia / No. of courses with Grade 4 Thrombocytopenia / No. of courses with Grade 4 Neutropenia: independent of frequency or attribution; for No. of courses with Grade 4 Neutropenia: dose-limiting
# [2] = tested on: recurrent or refractory solid tumors; test: Pediatric phase 1 trial: tumor response; assay type: in vivo, human
# Summary of the method: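 Children with recurrent or refractory solid tumors received the test compound as a 1-hour IV infusion on days 1, 8 and 15 of each 28-day course, at 5, 7, 9 or 12 mg/m2/dose. The compound was diluted in 5% dextrose in water to a final ≤ 150 μg/mL. Patients with haematologic DLT continued at the next lower dose level. Radiographic response was assessed by NCI RECIST.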
# [3] = Pediatric phase 1 trial: plasma pharmacokinetics after first dose; design: species or system human; details: in vivo
# [4] = biological target: kinesin spindle protein (KSP/HsEg5); details: read-out: binding constant, Ki; cited from earlier work
# [5] = tested on: Ewing sarcoma, Wilms tumor, glioblastoma, rhabdoid tumor and acute lymphoblastic leukemia xenografts; details: cited from earlier work
# [6] = tested on: adult tumors (breast, ovarian and other cancers); details: 18 mg/m^2 once every 21 days; cited from earlier work
# [7] = cited from earlier work
# [8] = 12 mg/m^2 dose level, of 6 evaluable
# [9] = Course 1 (19 courses), non-dose-limiting, related to protocol therapy
# [10] = Courses 2-7 (15 courses), non-dose-limiting, related to protocol therapy
smiles,measurement,setting,value
"Cc1ccc(C(=O)N(CCCN)[C@@H](c2nc3cc(Cl)ccc3c(=O)n2Cc2ccccc2)C(C)C)cc1 [ispinesib, Ispinesib]",No. of patients with DLT,"[1]; 5 mg/m^2/dose, 3 evaluable patients",0
same,No. of patients with DLT,"[1]; 9 mg/m^2/dose, 6 evaluable patients",1
same,No. of patients with DLT,"[1]; 12 mg/m^2/dose, 6 evaluable patients",3
same,patients with dose-limiting hyperbilirubinemia (grade 3),[1]; [8],1/6
same,patients with dose-limiting neutropenia (grade 4),[1]; [8],2/6
same,pediatric MTD higher than recommended adult phase II dose,[1]; 9 vs 7 mg/m^2/dose,~30%
same,No. of courses with Grade 3 Anemia,[1]; Course 1 (19 courses),1
same,No. of courses with Grade 3 Lymphopenia,[1]; Course 1 (19 courses),2
same,No. of courses with Grade 3 Neutropenia,[1]; Course 1 (19 courses),5
same,No. of courses with Grade 3 Thrombocytopenia,[1]; Course 1 (19 courses),1
same,No. of courses with Grade 4 Anemia,[1]; Course 1 (19 courses),0
same,No. of courses with Grade 4 Lymphopenia,[1]; Course 1 (19 courses),1
same,No. of courses with Grade 4 Thrombocytopenia,[1]; Course 1 (19 courses),0
same,No. of courses with Grade 4 Neutropenia,[1]; Course 1 (19 courses),3 ^*
same,"No. of courses with ALT toxicity, Grade 3",[1]; [9],1
same,"No. of courses with ALT toxicity, Grades 1 and 2",[1]; [9],3
same,"No. of courses with AST toxicity, Grade 3",[1]; [9],1
same,"No. of courses with AST toxicity, Grades 1 and 2",[1]; [9],2
same,"No. of courses with Alkaline phosphatase toxicity, Grade 3",[1]; [9],0
same,"No. of courses with Alkaline phosphatase toxicity, Grades 1 and 2",[1]; [9],2
same,"No. of courses with Constipation, Grade 3",[1]; [9],0
same,"No. of courses with Constipation, Grades 1 and 2",[1]; [9],2
same,"No. of courses with Diarrhea, Grade 3",[1]; [9],0
same,"No. of courses with Diarrhea, Grades 1 and 2",[1]; [9],2
same,"No. of courses with Electrolyte abnormality, Grade 3",[1]; [9],0
same,"No. of courses with Electrolyte abnormality, Grades 1 and 2",[1]; [9],4
same,"No. of courses with Fatigue, Grade 3",[1]; [9],0
same,"No. of courses with Fatigue, Grades 1 and 2",[1]; [9],3
same,"No. of courses with Hyperbilirubinemia, Grade 3",[1]; [9],1
same,"No. of courses with Hyperbilirubinemia, Grades 1 and 2",[1]; [9],1
same,"No. of courses with Hypoalbuminemia, Grade 3",[1]; [9],0
same,"No. of courses with Hypoalbuminemia, Grades 1 and 2",[1]; [9],3
same,"No. of courses with Nausea, Grade 3",[1]; [9],0
same,"No. of courses with Nausea, Grades 1 and 2",[1]; [9],4
same,"No. of courses with Vomiting, Grade 3",[1]; [9],0
same,"No. of courses with Vomiting, Grades 1 and 2",[1]; [9],3
same,No. of courses with Grade 3 Anemia,[1]; Courses 2-7 (15 courses),0
same,No. of courses with Grade 3 Lymphopenia,[1]; Courses 2-7 (15 courses),2
same,No. of courses with Grade 3 Neutropenia,[1]; Courses 2-7 (15 courses),1
same,No. of courses with Grade 3 Thrombocytopenia,[1]; Courses 2-7 (15 courses),0
same,No. of courses with Grade 4 Anemia,[1]; Courses 2-7 (15 courses),0
same,No. of courses with Grade 4 Lymphopenia,[1]; Courses 2-7 (15 courses),0
same,No. of courses with Grade 4 Thrombocytopenia,[1]; Courses 2-7 (15 courses),0
same,No. of courses with Grade 4 Neutropenia,[1]; Courses 2-7 (15 courses),1 ^*
same,"No. of courses with ALT toxicity, Grades 1 and 2",[1]; [10],0
same,"No. of courses with AST toxicity, Grades 1 and 2",[1]; [10],0
same,"No. of courses with Alkaline phosphatase toxicity, Grades 1 and 2",[1]; [10],0
same,"No. of courses with Constipation, Grades 1 and 2",[1]; [10],0
same,"No. of courses with Diarrhea, Grades 1 and 2",[1]; [10],0
same,"No. of courses with Electrolyte abnormality, Grades 1 and 2",[1]; [10],0
same,"No. of courses with Fatigue, Grades 1 and 2",[1]; [10],1
same,"No. of courses with Hyperbilirubinemia, Grades 1 and 2",[1]; [10],0
same,"No. of courses with Hypoalbuminemia, Grades 1 and 2",[1]; [10],0
same,"No. of courses with Nausea, Grades 1 and 2",[1]; [10],1
same,"No. of courses with Vomiting, Grades 1 and 2",[1]; [10],1
same,maximum tolerated dose (MTD) and recommended phase II dose,"[1]; children with solid tumors, 1-hour iv infusion weekly x 3 every 28 days",9 mg/m^2/dose
same,primary dose-limiting adverse events,[1]; pediatric patients,neutropenia and hepatotoxicity
same,reversibility of neutropenia,[1]; pediatric patients,rapidly reversible
same,tolerability,"[1]; pediatric patients, 9 mg/m^2/dose weekly x 3 every 28 days",well tolerated
same,tolerability,"[1]; pediatric patients, 5-12 mg/m^2/dose weekly x 3 every 28 days",generally well tolerated
same,complete courses of therapy with stable disease,"[2]; 7 mg/m^2 dose level, ependymoblastoma",7 courses
same,complete courses of therapy with stable disease,"[2]; 9 mg/m^2 dose level, alveolar soft part sarcoma",5 courses
same,complete courses of therapy with stable disease,"[2]; 12 mg/m^2 dose level, anaplastic astrocytoma",4 courses
same,objective tumor responses,[2]; 24 pediatric patients evaluable for response,no objective tumor responses
same,dose dependence of terminal t1/2,[3]; human,independent of dose
same,"volume of distribution at steady state (Vss), median",[3]; human,84 L/m^2
same,"volume of distribution at steady state (Vss), range",[3]; human,23-193 L/m^2
same,Clearance,"[3]; human, 5 mg/m2",5.3 L/hr/m^2
same,Cmax,"[3]; human, 5 mg/m2, Cmax",145 ng/mL
same,half-life,"[3]; human, 5 mg/m2, t1/2",9 h
same,half-life,"[3]; human, 7 mg/m2, t1/2",14 h
same,Clearance,"[3]; human, 12 mg/m2",13.5 L/hr/m^2
same,Vss,"[3]; human, 12 mg/m2",193 L/m^2
same,Cmax,"[3]; human, 12 mg/m2, Cmax",149 ng/mL
same,half-life,"[3]; human, 12 mg/m2, t1/2",13 h
same,Cmax,"[3]; human, iv, 5 mg/m2, Cmax",86 ng/mL
same,half-life,"[3]; human, iv, 5 mg/m2, t1/2",44 h
same,Cmax,"[3]; human, iv, 7 mg/m2, Cmax",244 ng/mL
same,half-life,"[3]; human, iv, 7 mg/m2, t1/2",32 h
same,Cmax,"[3]; human, iv, 12 mg/m2, Cmax",204 ng/mL
same,half-life,"[3]; human, iv, 12 mg/m2, t1/2",8 h
same,half-life,"[3]; human, terminal elimination half-life (t1/2), median",16 h
same,half-life,"[3]; human, terminal elimination half-life (t1/2), range",8 to 44 h
same,Clearance,[3]; 5 mg/m2,3.0 L/hr/m^2
same,Clearance,[3]; 7 mg/m2,1.2 L/hr/m^2
same,Vss,[3]; 7 mg/m2,51 L/m^2
same,Clearance,[3]; 12 mg/m2,7.1 L/hr/m^2
same,Vss,[3]; 12 mg/m2,83 L/m^2
same,Ki,[4],0.6 nM
same,in vivo anti-tumor activity,[5],high level of in vivo anti-tumor activity
same,activity in other adult tumor indications,[6],No significant activity
same,maximum tolerated dose (MTD),"[7]; adult patients with breast cancer, day 1 and day 15 every 28 days",12 mg/m^2
same,maximum tolerated dose (MTD),"[7]; adult patients with solid tumors, day 1, 2 and 3 every 21 days",6 mg/m^2
same,maximum tolerated dose (MTD),"[7]; adult patients with solid tumors, weekly x 3 every 28 days",7 mg/m^2/dose
same,maximum tolerated dose (MTD),"[7]; adults with acute leukemia, days 1, 2 and 3 every 21 days",10 mg/m^2/dose
same,recommended adult phase II dose,"[7]; adults, weekly x 3 every 28 days",7 mg/m^2/dose

# From paper PMC3053384 (Pediatric blood & cancer, 2010)
